# Source: ChEMBL document CHEMBL1131450, “Synthesis and antitumor evaluation of 2,5-disubstituted-indazolo[4, 3-gh]isoquinolin-6(2H)-ones (9-aza-anthrapyrazoles)” (J Med Chem, 1998)
# Test system: LoVo
# Assay: In vitro cytotoxicity on human colon adenocarcinoma (LoVo ) tumor cell line.
# Type: functional, cell-based
# Conditions: not given
row,SMILES,IC50
1,CN(C)CCNCCNc1ccc2c3c(nn2CCN(C)C)-c2cnccc2C(=O)c13,3.2 µg/mL
2,CNCCNc1ccc2c3c(nn2CCNC)-c2cnccc2C(=O)c13,0.04 µg/mL
3,CN(C)CCn1nc2c3c(c(NCCN4CCNCC4)ccc31)C(=O)c1ccncc1-2,4.83 µg/mL
4,CN(C)CCn1nc2c3c(c(NCCO)ccc31)C(=O)c1ccncc1-2,0.32 µg/mL
5,CN(C)CCn1nc2c3c(c(NCCn4ccnc4)ccc31)C(=O)c1ccncc1-2,1.1 µg/mL
6,NCCNc1ccc2c3c(nn2CCN)-c2cnccc2C(=O)c13,0.86 µg/mL
7,O=C1c2ccncc2-c2nn(CCNCCO)c3ccc(NCCNCCO)c1c23,4.5 µg/mL
8,CN(C)CCn1nc2c3c(c(NCCNS(C)(=O)=O)ccc31)C(=O)c1ccncc1-2,4.1 µg/mL

# Test system: MX1
# Assay: In vivo antitumor activity was measured on MX-1 human mammary carcinoma cells. TWI%=tumor weight inhibition. Optimal dose 18 mg/kg/day.
# Type: functional
# Conditions: not given
row,SMILES,TWI
1,CN(C)CCn1nc2c3c(c(NCCN4CCNCC4)ccc31)C(=O)c1ccncc1-2,14%

# Test system: MX1
# Assay: In vivo antitumor activity was measured on MX-1 human mammary carcinoma cells. TWI%=tumor weight inhibition. Optimal dose 40 mg/kg/day.
# Type: functional
# Conditions: not given
row,SMILES,TWI
1,CN(C)CCn1nc2c3c(c(NCCO)ccc31)C(=O)c1ccncc1-2,97%

# Test system: MX1
# Assay: In vivo antitumor activity was measured on MX-1 human mammary carcinoma cells. TWI%=tumor weight inhibition. Optimal dose 60 mg/kg/day.
# Type: functional
# Conditions: not given
row,SMILES,TWI
1,CN(C)CCNCCNc1ccc2c3c(nn2CCN(C)C)-c2cnccc2C(=O)c13,25%
2,CN(C)CCn1nc2c3c(c(NCCNS(C)(=O)=O)ccc31)C(=O)c1ccncc1-2,90%

# Test system: MX1
# Assay: In vivo antitumor activity was measured on MX-1 human mammary carcinoma cells. TWI%=tumor weight inhibition. Optimal dose 120 mg/kg/day.
# Type: functional
# Conditions: not given
row,SMILES,TWI
1,CN(C)CCn1nc2c3c(c(NCCn4ccnc4)ccc31)C(=O)c1ccncc1-2,70%

# Test system: MX1
# Assay: In vivo antitumor activity was measured on MX-1 human mammary carcinoma cells. TWI%=tumor weight inhibition. Optimal dose 13 mg/kg/day.
# Type: functional
# Conditions: not given
row,SMILES,TWI
1,NCCNc1ccc2c3c(nn2CCN)-c2cnccc2C(=O)c13,70%

# Test system: MX1
# Assay: Antitumor activity was measured on MX-1 human mammary carcinoma cells. TWI%=tumor weight inhibition. Optimal dose at 40 mg/kg/day
# Type: functional
# Conditions: not given
row,SMILES,TWI
1,O=C1c2ccncc2-c2nn(CCNCCO)c3ccc(NCCNCCO)c1c23,89%

# Test system: P388
# Assay: In vivo antitumor activity was measured on systemic P388 murine leukemia cells. Maximum tested dose 18 mg/kg/day.
# Type: functional, Mus musculus
# Conditions: not given
# Summary of the method: (§1)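 CD2F1 male mice given 10⁶ P388 leukemia cells iv (day 0); drug given iv on days 1, 4 and 7. Survival expressed as T/C% = median survival time of treated / median survival of controls × 100, reported at optimal dose (mg/kg/day) or maximum tested dose.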
row,SMILES,T/C
1,CN(C)CCn1nc2c3c(c(NCCN4CCNCC4)ccc31)C(=O)c1ccncc1-2,113%

# Test system: P388
# Assay: In vivo antitumor activity was measured on systemic P388 murine leukemia cells. Maximum tested dose 20 mg/kg/day.
# Type: functional, Mus musculus
# Conditions: not given
# Summary of the method: as §1
row,SMILES,T/C
1,CN(C)CCn1nc2c3c(c(NCCNS(C)(=O)=O)ccc31)C(=O)c1ccncc1-2,111%

# Test system: P388
# Assay: In vivo antitumor activity was measured on systemic P388 murine leukemia cells. Maximum tested dose 40 mg/kg/day.
# Type: functional, Mus musculus
# Conditions: not given
# Summary of the method: as §1
row,SMILES,T/C
1,CN(C)CCNCCNc1ccc2c3c(nn2CCN(C)C)-c2cnccc2C(=O)c13,133%
2,CN(C)CCn1nc2c3c(c(NCCn4ccnc4)ccc31)C(=O)c1ccncc1-2,150%

# Same assay, conditions: in the assay text read “Maximum tested dose 12 mg/kg/day” for “Maximum tested dose 40 mg/kg/day”
row,SMILES,T/C
1,CN(C)CCn1nc2c3c(c(NCCO)ccc31)C(=O)c1ccncc1-2,167%

# Test system: P388
# Assay: In vivo antitumor activity was measured on systemic P388 murine leukemia cells. Optimal dose 1.5 mg/kg/day.
# Type: functional, Mus musculus
# Conditions: not given
# Summary of the method: as §1
row,SMILES,T/C
1,CNCCNc1ccc2c3c(nn2CCNC)-c2cnccc2C(=O)c13,167%

# Test system: P388
# Assay: In vivo antitumor activity was measured on systemic P388 murine leukemia cells. Optimal dose 7.5 mg/kg/day.
# Type: functional, Mus musculus
# Conditions: not given
# Summary of the method: as §1
row,SMILES,T/C
1,NCCNc1ccc2c3c(nn2CCN)-c2cnccc2C(=O)c13,194%

# Test system: P388
# Assay: In vivo antitumor activity was measured on systemic P388 murine leukemia cells. Optimal dose at 40 mg/kg/day
# Type: functional, Mus musculus
# Conditions: not given
# Summary of the method: as §1
row,SMILES,T/C
1,O=C1c2ccncc2-c2nn(CCNCCO)c3ccc(NCCNCCO)c1c23,165%

# Test system: LoVo
# Assay: Resistance index measured as the ratio of IC50 of LoVo/Dx cell line to that of LoVo cell line.
# Type: functional, Homo sapiens
# Conditions: not given
row,SMILES,RI
1,CN(C)CCNCCNc1ccc2c3c(nn2CCN(C)C)-c2cnccc2C(=O)c13,>31
2,CNCCNc1ccc2c3c(nn2CCNC)-c2cnccc2C(=O)c13,78
3,CN(C)CCn1nc2c3c(c(NCCN4CCNCC4)ccc31)C(=O)c1ccncc1-2,21
4,CN(C)CCn1nc2c3c(c(NCCO)ccc31)C(=O)c1ccncc1-2,42.5
5,CN(C)CCn1nc2c3c(c(NCCn4ccnc4)ccc31)C(=O)c1ccncc1-2,>91
6,NCCNc1ccc2c3c(nn2CCN)-c2cnccc2C(=O)c13,18
7,O=C1c2ccncc2-c2nn(CCNCCO)c3ccc(NCCNCCO)c1c23,>22
8,CN(C)CCn1nc2c3c(c(NCCNS(C)(=O)=O)ccc31)C(=O)c1ccncc1-2,>24

# Test system: LoVo/Dx (Homo sapiens)
# Assay: cells
# Conditions: not given
row,SMILES,IC50
1,CN(C)CCNCCNc1ccc2c3c(nn2CCN(C)C)-c2cnccc2C(=O)c13,> 100 µg/mL
2,CNCCNc1ccc2c3c(nn2CCNC)-c2cnccc2C(=O)c13,3.14 µg/mL
3,CN(C)CCn1nc2c3c(c(NCCN4CCNCC4)ccc31)C(=O)c1ccncc1-2,> 100 µg/mL
4,CN(C)CCn1nc2c3c(c(NCCO)ccc31)C(=O)c1ccncc1-2,13.6 µg/mL
5,CN(C)CCn1nc2c3c(c(NCCn4ccnc4)ccc31)C(=O)c1ccncc1-2,> 100 µg/mL
6,NCCNc1ccc2c3c(nn2CCN)-c2cnccc2C(=O)c13,15.4 µg/mL
7,O=C1c2ccncc2-c2nn(CCNCCO)c3ccc(NCCNCCO)c1c23,> 100 µg/mL
8,CN(C)CCn1nc2c3c(c(NCCNS(C)(=O)=O)ccc31)C(=O)c1ccncc1-2,> 100 µg/mL
